Structures are written as SMILES. Calls of active or inactive are those of the source. The calls are words filed in the database; no cut-off is given here.

One may read the inhibition as the change of the read-out against control, counted positive when it falls. A word on the IC50: it is the point on the concentration scale where inhibition reaches its midpoint.

Test [1] has as its system Mus musculus. The experiment in a line: Anticonvulsant activity in Swiss albino mouse assessed as protection against subcutaneous pentylenetetrazole-induced seizures at 1 mg/kg, ip administered 0.5 hrs prior to PTZ challenge and measured after 30 mins. The format is functional. A digest of the protocol:
(§1)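 Male Swiss Albino mice (25–30 g), 6 per group, dosed i.p. with drugs in sterile saline, then challenged with PTZ 85 mg/kg s.c. (CD97), given at 10 ml/kg, 0.5 h or 4 h later. Each animal is observed singly for seizures. Protection is scored as protected/total animals.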

Test [2] has as its system Mus musculus. The test can be described thus: Anticonvulsant activity in Swiss albino mouse assessed as protection against subcutaneous pentylenetetrazole-induced seizures at 5 mg/kg, ip administered 0.5 hrs prior to PTZ challenge and measured after 30 mins. The format is functional. A digest of the protocol:
as §1

The subject of test [3] is Mus musculus. The experiment in a line: Anticonvulsant activity in Swiss albino mouse assessed as protection against subcutaneous pentylenetetrazole-induced seizures at 10 mg/kg, ip administered 0.5 hrs prior to PTZ challenge and measured after 30 mins. It is filed as functional. A digest of the protocol: as §1
Test [4] has as its system Mus musculus. The experiment in a line: Anticonvulsant activity in Swiss albino mouse assessed as protection against subcutaneous pentylenetetrazole-induced seizures at 1 mg/kg, ip administered 4 hrs prior to PTZ challenge and measured after 30 mins. The format is functional. A digest of the protocol: as §1
The subject of test [5] is Mus musculus. The experiment in a line: Anticonvulsant activity in Swiss albino mouse assessed as protection against subcutaneous pentylenetetrazole-induced seizures at 5 mg/kg, ip administered 4 hrs prior to PTZ challenge and measured after 30 mins. The format is functional. A digest of the protocol: as §1
For test [6], the system named is Mus musculus. The experiment in a line: Anticonvulsant activity in Swiss albino mouse assessed as protection against subcutaneous pentylenetetrazole-induced seizures at 10 mg/kg, ip administered 4 hrs prior to PTZ challenge and measured after 30 mins. It is filed as functional. A digest of the protocol:
as §1

Another test has as its system Rattus norvegicus. The experiment in a line: Antiepileptic activity in rat model of PTZ-induced epileptiogenesis kindling model assessed as decrease of seizure severity at 5 mg/kg, ip measured up to 28 days. It is filed as functional, organism-based. A digest of the protocol:
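Adult male Wistar rats receive PTZ 40 mg/kg i.p. on alternate days for 28 days plus daily i.p. treatment. After each PTZ injection, rats are observed singly for 45 min and scored on the revised Racine scale (stages to 6). Group mean score per week, ±S.D. Statistics are repeated-measures ANOVA with Tukey's test.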

Test [7] concerns the target T1, Prostaglandin G/H synthase 1 (Ovis aries) (UniProt P05979).
T1 sequence (whole entry): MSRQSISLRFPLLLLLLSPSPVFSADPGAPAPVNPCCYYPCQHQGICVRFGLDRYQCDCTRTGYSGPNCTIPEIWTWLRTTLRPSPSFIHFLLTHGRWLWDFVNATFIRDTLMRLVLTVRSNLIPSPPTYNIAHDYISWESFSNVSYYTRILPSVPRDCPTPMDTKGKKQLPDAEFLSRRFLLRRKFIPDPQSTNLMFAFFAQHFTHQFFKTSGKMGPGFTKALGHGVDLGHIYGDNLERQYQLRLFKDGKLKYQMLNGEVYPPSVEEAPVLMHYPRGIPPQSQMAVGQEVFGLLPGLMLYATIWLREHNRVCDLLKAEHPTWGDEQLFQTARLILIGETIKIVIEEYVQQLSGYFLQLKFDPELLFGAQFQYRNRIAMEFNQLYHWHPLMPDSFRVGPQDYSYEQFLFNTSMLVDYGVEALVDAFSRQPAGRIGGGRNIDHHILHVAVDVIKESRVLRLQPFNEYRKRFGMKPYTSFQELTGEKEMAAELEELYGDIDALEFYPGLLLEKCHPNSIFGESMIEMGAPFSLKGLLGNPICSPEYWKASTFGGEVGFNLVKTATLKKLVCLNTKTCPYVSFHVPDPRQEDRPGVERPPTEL
The experiment in a line: Inhibition of ovine COX1 at 10 uM using arachidonic acid as substrate preincubated for 5 mins followed by substrate addition and measured after 2 mins by ADPH probe-based fluorescence assay relative to control. A digest of the protocol: (§2)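 Kit assay in 100 mM Tris-HCl pH 8.0. Enzyme, heme and inhibitor (DMSO stocks) are incubated 5 min at room temperature. ADPH is added, then arachidonic acid starts the reaction. After 2 min, fluorescence is read at ex 535/em 590 nm. Percent inhibition is taken versus the 100% activity well, background wells included. IC50 is derived from percentage inhibition, mean of three independent experiments.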

The target in test [8] is T2, Prostaglandin G/H synthase 2 (Homo sapiens) (UniProt P35354).
T2 sequence (whole entry): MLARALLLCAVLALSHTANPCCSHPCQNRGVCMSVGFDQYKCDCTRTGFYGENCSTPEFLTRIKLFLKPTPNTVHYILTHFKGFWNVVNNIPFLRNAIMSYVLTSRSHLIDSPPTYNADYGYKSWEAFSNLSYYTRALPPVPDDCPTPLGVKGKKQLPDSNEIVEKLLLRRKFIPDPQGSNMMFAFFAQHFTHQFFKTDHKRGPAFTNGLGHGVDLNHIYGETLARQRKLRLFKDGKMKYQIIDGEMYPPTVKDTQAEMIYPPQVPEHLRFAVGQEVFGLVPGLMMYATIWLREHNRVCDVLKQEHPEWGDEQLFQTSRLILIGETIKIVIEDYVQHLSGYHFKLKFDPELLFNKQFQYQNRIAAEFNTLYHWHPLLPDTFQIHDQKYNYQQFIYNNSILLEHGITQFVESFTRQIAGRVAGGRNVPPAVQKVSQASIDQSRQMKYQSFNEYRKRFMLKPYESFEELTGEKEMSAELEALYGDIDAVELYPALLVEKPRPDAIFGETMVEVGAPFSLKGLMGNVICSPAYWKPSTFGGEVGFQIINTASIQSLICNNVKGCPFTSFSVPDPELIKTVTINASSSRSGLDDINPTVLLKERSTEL
The experiment in a line: Inhibition of human recombinant COX2 at 10 uM using arachidonic acid as substrate preincubated for 5 mins followed by substrate addition and measured after 2 mins by ADPH probe-based fluorescence assay relative to control. A digest of the protocol: as §2

The target of test [9] is T3, Prostaglandin G/H synthase 2 (Homo sapiens, UniProt P35354).
T3 sequence (P35354 whole entry): T2 sequence (whole entry)
The experiment in a line: Inhibition of human recombinant COX2 using arachidonic acid as substrate preincubated for 5 mins followed by substrate addition and measured after 2 mins by ADPH probe-based fluorescence assay. A digest of the protocol:
as §2

Test [10] relates to Mus musculus. The experiment in a line: Anticonvulsant activity in Swiss albino mouse assessed as protection against subcutaneous pentylenetetrazole-induced seizures at 30 mg/kg, ip administered 0.5 hrs prior to PTZ challenge and measured after 30 mins. The format is functional. A digest of the protocol: as §1
The test system of test [11] is Mus musculus. The test can be described thus: Anticonvulsant activity in Swiss albino mouse assessed as protection against subcutaneous pentylenetetrazole-induced seizures at 100 mg/kg, ip administered 0.5 hrs prior to PTZ challenge and measured after 30 mins. It is filed as functional. A digest of the protocol: as §1
The test system of test [12] is Mus musculus. The test can be described thus: Anticonvulsant activity in Swiss albino mouse assessed as protection against subcutaneous pentylenetetrazole-induced seizures at 300 mg/kg, ip administered 0.5 hrs prior to PTZ challenge and measured after 30 mins. It is filed as functional. A digest of the protocol:
as §1

In test [13] the test system is Mus musculus. The experiment in a line: Anticonvulsant activity in Swiss albino mouse assessed as protection against subcutaneous pentylenetetrazole-induced seizures at 30 mg/kg, ip administered 4 hrs prior to PTZ challenge and measured after 30 mins. It is filed as functional. A digest of the protocol: as §1
Test [14] concerns Mus musculus. The experiment in a line: Anticonvulsant activity in Swiss albino mouse assessed as protection against subcutaneous pentylenetetrazole-induced seizures at 100 mg/kg, ip administered 4 hrs prior to PTZ challenge and measured after 30 mins. It is filed as functional. A digest of the protocol: as §1
The test system of test [15] is Mus musculus. The experiment in a line: Anticonvulsant activity in Swiss albino mouse assessed as protection against subcutaneous pentylenetetrazole-induced seizures at 300 mg/kg, ip administered 4 hrs prior to PTZ challenge and measured after 30 mins. The format is functional. A digest of the protocol:
as §1

As for `Cc1ccc(-c2ncc(Cl)cc2-c2ccc(S(C)(=O)=O)cc2)cn1` [ETORICOXIB], the Activity was 50% in the test on Mus musculus [1]; 67% in the test on Mus musculus [2]; 50% in the test with Mus musculus [3]; 50% with Mus musculus [4]; 67% in the test on Mus musculus [5]; 50% in the test with Mus musculus [6]. Besides, the result with Rattus norvegicus was Active.
For the compound `CS(=O)(=O)c1ccc(NC(=O)NNC(=S)NCc2ccccc2)cc1`, in test [7], the inhibition result is “inactive”. Further, in [8], the inhibition turned out to be 21%.
As to `CS(=O)(=O)c1ccc(NC(=O)NNC(=S)NCCc2ccccc2)cc1`, the inhibition result in test [7] was “inactive”. For the same compound, in test [8], the inhibition was 22%.
For the compound `CS(=O)(=O)c1ccc(NC(=O)NNC(=S)Nc2ccc(Cl)cc2)cc1`, in [7], the inhibition entry is “inactive”. Also, the inhibition in [8] was determined as 70%. In test [9], the IC50 was determined as 5.32 µM.
For the compound `COc1ccc(NC(=S)NNC(=O)Nc2ccc(S(C)(=O)=O)cc2)cc1`, in test [7], the inhibition result was “inactive”. In addition, the inhibition in test [8] came to 62%. For the same compound, in test [9], the IC50 was 7.15 µM.
Consider `Cc1cccc(C)c1NC(=S)NNC(=O)Nc1ccc(S(C)(=O)=O)cc1`, for which the inhibition entry in test [7] is “inactive”. In test [8], the inhibition worked out at 64%. The concentration for half-maximal inhibition (IC50) in [9] was determined as 3.14 µM. For the same compound, the Activity in the test with Mus musculus [10] stood at 17%; with Mus musculus [11], 33%; with Mus musculus [12] it was 33%; in the test on Mus musculus [13], 17%; in the test with Mus musculus [14], 33%; with Mus musculus [15], 50%.
As for `CS(=O)(=O)c1ccc(NC(=O)NNC(=S)Nc2cccc(Cl)c2Cl)cc1`, the inhibition entry in test [7] is “inactive”. Moreover, the inhibition in test [8] was 46%.
Regarding `CCCC(CCC)C(=O)[O-].[Na+]` [VALPROATE SODIUM], the Activity was determined as 100% in the test with Mus musculus [12] and 50% in the test with Mus musculus [15].
In the case of `CCNC(=S)NNC(=O)Nc1ccc(S(C)(=O)=O)cc1`, in [7], the inhibition entry is “inactive”. For the same compound, in test [8], the inhibition is 32%.
On to `CS(=O)(=O)c1ccc(NC(=O)NNC(=S)Nc2ccc(F)cc2)cc1`, for which the inhibition result in [7] was “inactive”. Moreover, in [8], the inhibition amounted to 54%. The IC50 in test [9] is 12.5 µM.
For the compound `CS(=O)(=O)c1ccc(NC(=O)NNC(=S)Nc2c(F)cccc2F)cc1`, the inhibition result in test [7] is “inactive”. Further, the inhibition in [8] was found to be 62%. Also, in test [9], the IC50 turned out to be 6.42 µM.
As to `CS(=O)(=O)c1ccc(NC(=O)NNC(=S)Nc2ccccc2)cc1`, the inhibition result in [7] is “inactive”. Further, in test [8], the inhibition is 50%. Moreover, in [9], the IC50 turned out to be 12.8 µM.

Source of the values: ChEMBL document CHEMBL4152211, “Discovery of novel Methylsulfonyl phenyl derivatives as potent human Cyclooxygenase-2 inhibitors with effective anticonvulsant action: Design, synthesis, in-silico, in-vitro and in-vivo evaluation” (Eur J Med Chem, 2018).
